# Legend:
# [1] = Selectivity ratio of CC50 for human MT4 cells to EC50 for HIV1 harboring reverse transcriptase Y188L mutant infected in human MT4 cells; type: toxicity, cell-based; settings: read-out: Ratio CC50/EC50
# [2] = tested on: Human immunodeficiency virus 1; assay: Antiviral activity against HIV1 harboring reverse transcriptase L100I mutant infected in human MT4 cells assessed as reduction in virus-induced cytopathic effect after 5 days by MTT assay; type: functional, organism-based; settings: Human immunodeficiency virus 1, MT4, 120 h
# [3] = tested on: Human immunodeficiency virus 1; assay: Resistance factor, ratio of EC50 for HIV1 harboring reverse transcriptase K103N mutant to EC50 for wild type HIV1; type: functional
# How it was run: (§1)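 The resistance factor is the EC50 against the mutant strain divided by the EC50 against wild-type HIV-1. Both were measured in MT-4 cells by MTT read-out of protection from virus-induced cytopathicity.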
# [4] = tested on: Human immunodeficiency virus 1; assay: Resistance factor, ratio of EC50 for HIV1 harboring reverse transcriptase F227L/V106A double mutant to EC50 for wild type HIV1; type: functional; how it was run: as §1
# MT4 = assay: Cytotoxicity against human MT4 cells after 5 days by MTT assay; type: cell-based; settings: mt4, 120 h
# [5] = Selectivity ratio of CC50 for human MT4 cells to EC50 for HIV1 harboring reverse transcriptase E138K mutant infected in human MT4 cells; type: toxicity, cell-based; settings: read-out: Ratio CC50/EC50
# [6] = tested on: Human immunodeficiency virus 1; assay: Resistance factor, ratio of EC50 for HIV1 harboring reverse transcriptase Y181C mutant to EC50 for wild type HIV1; type: functional; how it was run: as §1
# [7] = Selectivity ratio of CC50 for human MT4 cells to EC50 for HIV1 harboring reverse transcriptase L100I mutant infected in human MT4 cells; type: toxicity, cell-based; settings: read-out: Ratio CC50/EC50
# [8] = biological target: Human immunodeficiency virus type 1 reverse transcriptase (Human immunodeficiency virus 1, UniProt Q72547); assay: Inhibition of recombinant HIV1 reverse transcriptase using (DIG)-dUTP and biotin-labeled dNTPs as substrate after 1 hr by ELISA
# [9] = Aqueous solubility of the compound at pH at 7.4 by HPLC analysis; type: physicochemical; settings: buffer, pH 7.4
# How it was run: (§2)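 Aqueous solubility read by HPLC in buffer at pH 2.0, 7.0 or 7.4.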
# [10] = tested on: Human immunodeficiency virus 1; assay: Resistance factor, ratio of EC50 for HIV1 harboring reverse transcriptase E138K mutant to EC50 for wild type HIV1; type: functional; how it was run: as §1
# [11] = tested on: Human immunodeficiency virus 1; assay: Antiviral activity against HIV1 harboring reverse transcriptase Y188L mutant infected in human MT4 cells assessed as reduction in virus-induced cytopathic effect after 5 days by MTT assay; type: functional, organism-based; settings: Human immunodeficiency virus 1, MT4, 120 h
# [12] = Selectivity ratio of CC50 for human MT4 cells to EC50 for HIV1 harboring reverse transcriptase K103N mutant infected in human MT4 cells; type: toxicity, cell-based; settings: read-out: Ratio CC50/EC50
# [13] = tested on: Human immunodeficiency virus 1; assay: Resistance factor, ratio of EC50 for HIV1 harboring reverse transcriptase L100I mutant to EC50 for wild type HIV1; type: functional; how it was run: as §1
# [14] = Selectivity ratio of CC50 for human MT4 cells to EC50 for HIV1 RES056 infected in human MT4 cells; type: toxicity, cell-based; settings: read-out: Ratio CC50/EC50
# [15] = tested on: Human immunodeficiency virus 2; assay: Antiviral activity against HIV2 ROD infected in human MT4 cells assessed as reduction in virus-induced cytopathic effect after 5 days by MTT assay; settings: Human immunodeficiency virus 2, ISOLATE ROD, MT4, 120 h
# [16] = Selectivity ratio of CC50 for human MT4 cells to EC50 for HIV1 harboring reverse transcriptase Y181C mutant infected in human MT4 cells; type: toxicity, cell-based; settings: read-out: Ratio CC50/EC50
# [17] = tested on: Human immunodeficiency virus 1; assay: Antiviral activity against wild type HIV1 3B infected in human MT4 cells assessed as reduction in virus-induced cytopathic effect after 5 days by MTT assay; type: functional, organism-based; settings: Human immunodeficiency virus 1, 3B, MT4, 120 h
# [18] = Aqueous solubility of the compound at pH at 2 by HPLC analysis; type: physicochemical; settings: buffer, pH 2; how it was run: as §2
# [19] = tested on: Human immunodeficiency virus 1; assay: Antiviral activity against HIV1 harboring reverse transcriptase F227L/V106A double mutant infected in human MT4 cells assessed as reduction in virus-induced cytopathic effect after 5 days by MTT assay; type: functional, organism-based; settings: Human immunodeficiency virus 1, MT4, 120 h
# [20] = tested on: Human immunodeficiency virus 1; assay: Resistance factor, ratio of EC50 for HIV1 harboring reverse transcriptase Y188L mutant to EC50 for wild type HIV1; type: functional; how it was run: as §1
# [21] = tested on: Human immunodeficiency virus 1; assay: Antiviral activity against HIV1 harboring reverse transcriptase Y181C mutant infected in human MT4 cells assessed as reduction in virus-induced cytopathic effect after 5 days by MTT assay; type: functional, organism-based; settings: Human immunodeficiency virus 1, MT4, 120 h
# [22] = Selectivity ratio of CC50 for human MT4 cells to EC50 for HIV1 3B infected in human MT4 cells; type: toxicity, cell-based; settings: read-out: Ratio CC50/EC50
# [23] = Aqueous solubility of the compound in FASSIF by HPLC analysis; type: physicochemical; settings: simulated gi fluid
# How it was run: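 Solubility read by HPLC in fasted state simulated intestinal fluid (FaSSIF).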
# [24] = Aqueous solubility of the compound at pH at 7 by HPLC analysis; type: physicochemical; settings: buffer, pH 7; how it was run: as §2
# [25] = tested on: Human immunodeficiency virus 1; assay: Antiviral activity against HIV1 harboring reverse transcriptase K103N mutant infected in human MT4 cells assessed as reduction in virus-induced cytopathic effect after 5 days by MTT assay; type: functional, organism-based; settings: Human immunodeficiency virus 1, MT4, 120 h
# [26] = tested on: Human immunodeficiency virus 1; assay: Antiviral activity against HIV1 RES056 infected in human MT4 cells assessed as reduction in virus-induced cytopathic effect after 5 days by MTT assay; type: functional, organism-based; settings: Human immunodeficiency virus 1, RES056, MT4, 120 h
# [27] = tested on: Human immunodeficiency virus 1; assay: Antiviral activity against HIV1 harboring reverse transcriptase E138K mutant infected in human MT4 cells assessed as reduction in virus-induced cytopathic effect after 5 days by MTT assay; type: functional, organism-based; settings: Human immunodeficiency virus 1, MT4, 120 h
# [28] = Selectivity ratio of CC50 for human MT4 cells to EC50 for HIV1 harboring reverse transcriptase F227L/V106A double mutant infected in human MT4 cells; type: toxicity, cell-based; settings: read-out: Ratio CC50/EC50
# [29] = tested on: Human immunodeficiency virus 1; assay: Antiviral activity against HIV1 NL4-3 infected in human TZM-bl cells after 2 days by luciferase-bright glo assay; type: functional, organism-based; settings: Human immunodeficiency virus 1, NL4-3, TZM-bl, 48 h
# TZM = assay: Cytotoxicity against human TZM-bl cells after 4 days by XTT assay; type: cell-based; settings: 96 h
# [30] = Selectivity ratio of CC50 for human TZM-bl cells to EC50 for HIV1 NL4-3 infected in human TZM-bl cells; type: toxicity, cell-based; settings: read-out: Ratio CC50/EC50
# How it was run: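 The selectivity index is CC50/EC50 in TZM-bl cells against NL4-3. […] The highest concentration tested was 125 ng/mL.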
SMILES,selectivity ratio [1],EC50 [2],Ratio EC50 [3],Ratio EC50 [4],CC50 (MT4),Ratio EC50 [6],IC50 [8],Ratio EC50 [10],EC50 [11],Ratio EC50 [13],selectivity ratio [14],EC50 [15],EC50 [17],EC50 [19],Ratio EC50 [20],EC50 [21],selectivity ratio [22],EC50 [25],EC50 [26],EC50 [27],also measured
Cc1cc(C#N)cc(C)c1Oc1nc(NC2CCN(Cc3ccc(S(C)(=O)=O)cc3)CC2)nc2c1COC2,3940,3.4 nM,1,3.7,31300 nM,2.5,77 nM,4,7.9 nM,1.8,752,> 27000 nM,1.9 nM,7.2 nM,4,4.9 nM,15900,2 nM,41.6 nM,7.8 nM,selectivity ratio [5]: 3990; selectivity ratio [7]: 9050; solubility [9]: < 1 µg/mL; selectivity ratio [12]: 15200; selectivity ratio [16]: 6320; solubility [18]: 164 µg/mL; solubility [23]: 23.6 µg/mL; solubility [24]: 1.37 µg/mL; selectivity ratio [28]: 4350
Cc1cc(C#N)cc(C)c1Oc1nc(NC2CCN(Cc3ccc(C(N)=O)cc3)CC2)nc2c1SCC2,6590,15.2 nM,1.1,7.9,165000 nM,1.8,66 nM,3.3,22.1 nM,3.3,3800,> 165000 nM,4.8 nM,36.5 nM,4.8,8.4 nM,34200,5 nM,43.6 nM,15.3 nM,selectivity ratio [5]: 9520; selectivity ratio [7]: 9580; selectivity ratio [12]: 28900; selectivity ratio [16]: 17300; selectivity ratio [28]: 4000
Cc1cc(C#N)cc(C)c1Oc1nc(NC2CCN(Cc3ccc(S(N)(=O)=O)cc3)CC2)nc2c1SCC2,1640,5.8 nM,1.3,2.9,19900 nM,1.7,74 nM,2.7,10.1 nM,1.2,692,6550 nM,4.3 nM,13.7 nM,2.2,8 nM,4580,5.9 nM,28.8 nM,12.8 nM,selectivity ratio [5]: 1300; selectivity ratio [7]: 2880; solubility [9]: 2.54 µg/mL; selectivity ratio [12]: 2840; selectivity ratio [16]: 2070; solubility [18]: 192 µg/mL; solubility [23]: 10 µg/mL; solubility [24]: 8.26 µg/mL; selectivity ratio [28]: 1220
Cc1cc(C#N)cc(C)c1Oc1nc(NC2CCN(Cc3ccc(S(N)(=O)=O)cc3)CC2)nc2ccsc12,,,,,,,,,,,,,,,,,,,,,EC50 [29]: 1.16 nM; CC50 (TZM): > 227 nM; selectivity ratio [30]: 196; solubility [9]: < 1 µg/mL; solubility [18]: 190 µg/mL; solubility [23]: 1.24 µg/mL; solubility [24]: 0.05 µg/mL
Cc1cc(C#N)cc(C)c1Oc1nc(NC2CCN(Cc3ccc(S(N)(=O)=O)cc3)CC2)nc2c1SCCC2,,12.9 nM,1.9,8.3,≥ 148000 nM,3.8,,3.1,8 nM,4.7,,> 148000 nM,2.7 nM,22.3 nM,3,10.4 nM,,5.2 nM,40.6 nM,8.5 nM,
Cc1cc(C#N)cc(C)c1Oc1nc(NC2CCN(Cc3ccncc3)CC2)nc2c1CCCC2,,,,,75800 nM,,72 nM,,,,440,21700 nM,8.6 nM,,,,8750,,172 nM,,
Cc1cc(C#N)cc(C)c1Oc1nc(NC2CCN(Cc3ccc(S(N)(=O)=O)cc3)CC2)nc2c1CCC2,,5.9 nM,10,32.3,> 234000 nM,12.9,91 nM,38.4,14 nM,5.3,,58300 nM,1.1 nM,35.6 nM,12.7,14.2 nM,,11 nM,25.8 nM,42.3 nM,
Cc1cc(C#N)cc(C)c1Oc1nc(NC2CCN(Cc3cccc(C(N)=O)c3)CC2)nc2c1CCCC2,,,,,158000 nM,,101 nM,,,,50,> 158000 nM,6.5 nM,,,,24400,,3150 nM,,
Cc1cc(C#N)cc(C)c1Oc1nc(NC2CCN(Cc3ccncc3)CC2)nc2c1COC2,4770,4.1 nM,0.5,4.4,37600 nM,2.1,56 nM,2.6,7.8 nM,1.8,871,5120 nM,2.3 nM,10.5 nM,3.3,4.9 nM,15900,1.2 nM,43.1 nM,6.2 nM,selectivity ratio [5]: 6020; selectivity ratio [7]: 9040; selectivity ratio [12]: 31200; selectivity ratio [16]: 7630; solubility [18]: 223 µg/mL; solubility [23]: 8.57 µg/mL; solubility [24]: 14.6 µg/mL; selectivity ratio [28]: 3580
Cc1cc(C#N)cc(C)c1Oc1nc(NC2CCN(Cc3ccc(S(C)(=O)=O)cc3)CC2)nc2c1CSC2,,,,,45300 nM,,91 nM,,,,259,≥ 22700 nM,3.8 nM,,,,11700,,170 nM,,
Cc1cc(C#N)cc(C)c1Oc1nc(NC2CCN(Cc3ccc([N+](=O)[O-])cc3)CC2)nc2c1CSC2,,,,,27100 nM,,129 nM,,,,24,> 27100 nM,11.5 nM,,,,2340,,1140 nM,,

# From ChEMBL document CHEMBL4368909, “Identification of Dihydrofuro[3,4- d]pyrimidine Derivatives as Novel HIV-1 Non-Nucleoside Reverse Transcriptase Inhibitors with Promising Antiviral Activities and Desirable Physicochemical Properties” (J Med Chem, 2019)
